Calls of active or inactive are those of the source. The rule behind the calls is not given here.
How the values were obtained:
Melanocortin receptor 3 [1] = target: Melanocortin receptor 3 (Homo sapiens, UniProt P41968); test: Displacement of [125I]NDPMSH from human MC3R expressed in HEK293 cells; assay type: cell-based
Melanocortin receptor 4 [2] = target: Melanocortin receptor 4 (Homo sapiens, UniProt P32245); test: Displacement of [125I]NDPMSH from human MC4R expressed in HEK293 cells; assay type: cell-based
Chain of Melanocortin receptor 4 (Homo sapiens, UniProt P32245) (P32245 whole entry): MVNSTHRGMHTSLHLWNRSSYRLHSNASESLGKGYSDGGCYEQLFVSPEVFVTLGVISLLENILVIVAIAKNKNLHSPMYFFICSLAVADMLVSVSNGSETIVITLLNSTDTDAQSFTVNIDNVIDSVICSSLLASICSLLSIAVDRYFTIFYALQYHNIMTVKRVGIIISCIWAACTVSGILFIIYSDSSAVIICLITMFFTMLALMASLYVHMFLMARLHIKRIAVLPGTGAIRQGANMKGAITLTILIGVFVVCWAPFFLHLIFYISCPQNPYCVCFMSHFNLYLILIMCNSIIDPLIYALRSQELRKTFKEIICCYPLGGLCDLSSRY

Melanocortin receptor 5 = Melanocortin receptor 5 (Homo sapiens, UniProt P33032); test: Displacement of [125I]NDPMSH from human MC5R expressed in HEK293 cells; assay type: cell-based
Chain of Melanocortin receptor 5 (P33032 whole entry): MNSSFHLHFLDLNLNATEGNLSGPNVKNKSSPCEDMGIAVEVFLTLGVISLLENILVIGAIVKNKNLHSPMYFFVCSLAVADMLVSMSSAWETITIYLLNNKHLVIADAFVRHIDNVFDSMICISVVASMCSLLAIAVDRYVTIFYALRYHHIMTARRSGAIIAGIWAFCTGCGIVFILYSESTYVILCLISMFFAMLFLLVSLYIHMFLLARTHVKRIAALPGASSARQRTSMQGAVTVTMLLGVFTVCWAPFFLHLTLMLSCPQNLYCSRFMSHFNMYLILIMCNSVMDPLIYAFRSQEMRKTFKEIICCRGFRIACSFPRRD

[3] = target: Melanocyte-stimulating hormone receptor (Homo sapiens, UniProt Q01726); test: Displacement of [125I]NDPMSH from human MC1R expressed in HEK293 cells at 10 uM; assay type: cell-based
Chain of Melanocyte-stimulating hormone receptor (Q01726 whole entry, looked up): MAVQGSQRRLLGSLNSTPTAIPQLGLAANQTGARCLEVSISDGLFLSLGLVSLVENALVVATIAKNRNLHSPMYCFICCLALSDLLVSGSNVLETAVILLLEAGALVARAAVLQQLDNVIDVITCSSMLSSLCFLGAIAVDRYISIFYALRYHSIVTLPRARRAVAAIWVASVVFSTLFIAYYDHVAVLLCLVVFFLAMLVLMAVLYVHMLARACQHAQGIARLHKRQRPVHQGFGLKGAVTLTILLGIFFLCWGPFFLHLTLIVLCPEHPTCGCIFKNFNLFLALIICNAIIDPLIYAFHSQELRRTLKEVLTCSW

[4] = Distribution coefficient, log D by shake flask method; assay type: physicochemical; conditions: octanol/water
In short: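 LogD measured by the shake-flask method; described elsewhere in the paper as lipophilicity at pH 7.4.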

[5] = Volume of distribution in CD1 mouse at 5 mg/kg, iv; assay type: ADME, organism-based; parameters: dose 5 mg/kg, route intravenous; conditions: in vivo
In short: (§1)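 CD-1 mice, three animals per route; single i.v. dose at 5 mg/kg and oral gavage at 10 mg/kg. Plasma PK parameters derived; brain concentrations and brain/plasma ratios taken from the i.v. dosing at 1 and 4 h.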

[6] = Half life in CD1 mouse at 5 mg/kg, iv; assay type: ADME, organism-based; parameters: dose 5 mg/kg, route intravenous; conditions: in vivo
In short: (§2)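 CD-1 mice, three animals, dosed i.v. at 5 mg/kg and by oral gavage at 10 mg/kg. Plasma CL, Vd, t1/2, Cmax, Tmax, oral AUC and F% were derived. Brain concentrations and brain/plasma ratios at 1 and 4 h were taken from the i.v. dosing.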

[7] = Drug level in CD1 mouse brain at 5 mg/kg, iv after 1 hr; assay type: ADME, organism-based; parameters: dose 5 mg/kg, route intravenous; conditions: read-out: Drug uptake; in short: as §2
[8] = Ratio of drug level in brain to plasma in CD1 mouse at 5 mg/kg, iv after 1 hr; assay type: ADME, organism-based; parameters: dose 5 mg/kg, route intravenous; conditions: brain and plasma, read-out: BPR
[9] = Tmax in CD1 mouse at 10 mg/kg, po; assay type: ADME, organism-based; parameters: dose 10 mg/kg, route oral; conditions: in vivo; in short: as §1
[10] = Cmax in CD1 mouse at 10 mg/kg, po after 6 hrs; assay type: ADME, organism-based; parameters: dose 10 mg/kg, route oral; conditions: in vivo; in short: as §2
[11] = Clearance in Sprague-Dawley rat at 5 mg/kg, iv and 10 mg/kg, po; assay type: ADME, organism-based; conditions: in vivo
[12] = Volume of distribution in Sprague-Dawley rat at 5 mg/kg, iv and 10 mg/kg, po; assay type: ADME, organism-based; conditions: in vivo
In short: (§3)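 Sprague–Dawley rats, three animals per route; i.v. dose 5 mg/kg and oral 10 mg/kg. Brain concentrations and brain/plasma ratios taken from the oral dosing at 1 and 4 h post-dose.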

[13] = Cmax in Sprague-Dawley rat at 10 mg/kg, po; assay type: ADME, organism-based; parameters: dose 10 mg/kg, route oral; conditions: in vivo
[14] = AUC in Sprague-Dawley rat at 10 mg/kg, po; assay type: ADME, organism-based; parameters: dose 10 mg/kg, route oral; conditions: plasma
[15] = Oral bioavailability in Sprague-Dawley rat at 10 mg/kg, po; assay type: ADME, organism-based; conditions: in vivo; in short: as §3
[16] = Drug level in Sprague-Dawley rat brain at 10 mg/kg, po after 1 hr; assay type: ADME, organism-based; parameters: dose 10 mg/kg, route oral; conditions: read-out: Drug uptake
[17] = Ratio of drug level in brain to plasma in Sprague-Dawley rat at 10 mg/kg, po after 1 hr; assay type: ADME, organism-based; parameters: dose 10 mg/kg, route oral; conditions: brain and plasma, read-out: BPR; in short: as §3
[18] = Ratio of drug level in brain to plasma in Sprague-Dawley rat at 10 mg/kg, po after 4 hrs; assay type: ADME, organism-based; parameters: dose 10 mg/kg, route oral; conditions: brain and plasma, read-out: BPR; in short: as §3
[19] = Clearance in dog at 5 mg/kg, iv; assay type: ADME, organism-based, Canis lupus familiaris; parameters: dose 5 mg/kg, route intravenous; conditions: in vivo
[20] = Volume of distribution in dog at 5 mg/kg, iv; assay type: ADME, organism-based, Canis lupus familiaris; parameters: dose 5 mg/kg, route intravenous; conditions: in vivo
[21] = AUC in dog at 5 mg/kg, iv; assay type: ADME, organism-based, Canis lupus familiaris; parameters: dose 5 mg/kg, route intravenous; conditions: plasma
[22] = Bioavailability in dog at 10 mg/kg, po; assay type: ADME, organism-based, Canis lupus familiaris; conditions: in vivo
[23] = Clearance in monkey at 5 mg/kg, iv; assay type: ADME, organism-based, Macaca mulatta; parameters: dose 5 mg/kg, route intravenous; conditions: rhesus monkey, in vivo
[24] = Volume of distribution in monkey at 5 mg/kg, iv; assay type: ADME, organism-based, Macaca mulatta; parameters: dose 5 mg/kg, route intravenous; conditions: rhesus monkey, in vivo
Mus musculus [25] = test: Increase in food intake in Lewis lung carcinoma bearing C57BL/6J mouse at 9 mg/kg, ip bid after 4 days; assay type: functional, organism-based; parameters: dose 9 mg/kg
In short: (§4)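 Male C57BL/6J mice inoculated with Lewis lung carcinoma cells. From day 11 after inoculation, mice were dosed i.p. twice daily at 3 or 9 mg/kg for 4 days and compared with vehicle-treated tumor-bearing controls. Food intake and body weight were recorded; lean body mass was measured by DEXA.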

[26] = Half life in monkey at 5 mg/kg, iv; assay type: ADME, organism-based, Macaca mulatta; parameters: dose 5 mg/kg, route intravenous; conditions: rhesus monkey, in vivo
[27] = Cmax in monkey at 10 mg/kg, po; assay type: ADME, organism-based, Macaca mulatta; parameters: dose 10 mg/kg, route oral; conditions: rhesus monkey, in vivo
[28] = Tmax in monkey at 10 mg/kg, po; assay type: ADME, organism-based, Macaca mulatta; parameters: dose 10 mg/kg, route oral; conditions: rhesus monkey, in vivo
Mus musculus [29] = test: Increase in body weight in Lewis lung carcinoma bearing C57BL/6J mouse at 3 mg/kg, ip bid after 4 days; assay type: functional, organism-based; parameters: dose 3 mg/kg; in short: as §4
Mus musculus [30] = test: Increase in body weight in Lewis lung carcinoma bearing C57BL/6J mouse at 9 mg/kg, ip bid after 4 days; assay type: functional, organism-based; parameters: dose 9 mg/kg; in short: as §4
Melanocortin receptor 4 [31] = target: Melanocortin receptor 4 (Mus musculus, UniProt P56450); test: Binding affinity to mouse MC4R
Chain of Melanocortin receptor 4 (Mus musculus, UniProt P56450) (P56450 whole entry): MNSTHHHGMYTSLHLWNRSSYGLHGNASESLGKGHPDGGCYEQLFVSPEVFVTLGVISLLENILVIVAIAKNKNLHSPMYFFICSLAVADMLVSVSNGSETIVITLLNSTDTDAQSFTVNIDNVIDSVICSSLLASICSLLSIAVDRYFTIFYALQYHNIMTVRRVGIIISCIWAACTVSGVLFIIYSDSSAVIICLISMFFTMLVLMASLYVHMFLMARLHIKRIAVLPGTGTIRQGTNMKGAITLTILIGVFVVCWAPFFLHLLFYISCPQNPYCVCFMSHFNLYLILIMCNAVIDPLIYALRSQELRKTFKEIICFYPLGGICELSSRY

Melanocortin receptor 3 [32] = target: Melanocortin receptor 3 (Mus musculus, UniProt P33033); test: Binding affinity to mouse MC3R
Chain of Melanocortin receptor 3 (Mus musculus, UniProt P33033) (P33033 whole entry): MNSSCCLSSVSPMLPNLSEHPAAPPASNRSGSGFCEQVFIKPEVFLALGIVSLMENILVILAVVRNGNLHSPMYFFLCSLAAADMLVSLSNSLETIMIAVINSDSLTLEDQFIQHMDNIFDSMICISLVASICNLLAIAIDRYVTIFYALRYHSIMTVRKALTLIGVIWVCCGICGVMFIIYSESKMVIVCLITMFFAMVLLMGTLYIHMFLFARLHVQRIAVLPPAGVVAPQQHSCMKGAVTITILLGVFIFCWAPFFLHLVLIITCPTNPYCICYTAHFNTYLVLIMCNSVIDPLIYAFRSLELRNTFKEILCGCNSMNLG

[33] = Cmax in CD1 mouse at 10 mg/kg, ip; assay type: ADME, organism-based; parameters: dose 10 mg/kg, route intraperitoneal; conditions: in vivo
In short: (§5)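 CD-1 mice, single intraperitoneal dose of 10 mg/kg, n = 3. Plasma concentration followed over time, giving Cmax, Tmax and AUC.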

[34] = AUC in CD1 mouse at 10 mg/kg, ip; assay type: ADME, organism-based; parameters: dose 10 mg/kg, route intraperitoneal; conditions: plasma; in short: as §5
[35] = Plasma concentration in CD1 mouse at 10 mg/kg, ip after 8 hrs; assay type: ADME, organism-based; parameters: dose 10 mg/kg, route intraperitoneal
[36] = Ratio of drug level in brain to plasma in CD1 mouse at 10 mg/kg, ip; assay type: ADME, organism-based; parameters: dose 10 mg/kg, route intraperitoneal; conditions: read-out: BPR
[37] = target: Growth hormone secretagogue receptor type 1 (Homo sapiens, UniProt Q92847); test: Agonist activity at GHSR; assay type: functional
Chain of Growth hormone secretagogue receptor type 1 (Q92847 whole entry): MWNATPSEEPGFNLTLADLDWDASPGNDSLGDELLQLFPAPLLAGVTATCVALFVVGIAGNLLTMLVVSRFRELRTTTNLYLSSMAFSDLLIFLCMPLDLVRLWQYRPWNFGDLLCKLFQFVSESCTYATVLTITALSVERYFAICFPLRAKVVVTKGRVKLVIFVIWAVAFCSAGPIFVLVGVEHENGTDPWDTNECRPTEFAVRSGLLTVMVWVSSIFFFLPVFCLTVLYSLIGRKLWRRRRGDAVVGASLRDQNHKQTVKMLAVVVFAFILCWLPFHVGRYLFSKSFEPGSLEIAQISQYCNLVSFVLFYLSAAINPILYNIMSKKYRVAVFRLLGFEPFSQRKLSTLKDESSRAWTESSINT

Cytochrome P450 1A2 = target: T1, Cytochrome P450 1A2 (Homo sapiens, UniProt P05177); test: Inhibition of CYP1A2; assay type: ADME
T1 sequence (P05177 whole entry): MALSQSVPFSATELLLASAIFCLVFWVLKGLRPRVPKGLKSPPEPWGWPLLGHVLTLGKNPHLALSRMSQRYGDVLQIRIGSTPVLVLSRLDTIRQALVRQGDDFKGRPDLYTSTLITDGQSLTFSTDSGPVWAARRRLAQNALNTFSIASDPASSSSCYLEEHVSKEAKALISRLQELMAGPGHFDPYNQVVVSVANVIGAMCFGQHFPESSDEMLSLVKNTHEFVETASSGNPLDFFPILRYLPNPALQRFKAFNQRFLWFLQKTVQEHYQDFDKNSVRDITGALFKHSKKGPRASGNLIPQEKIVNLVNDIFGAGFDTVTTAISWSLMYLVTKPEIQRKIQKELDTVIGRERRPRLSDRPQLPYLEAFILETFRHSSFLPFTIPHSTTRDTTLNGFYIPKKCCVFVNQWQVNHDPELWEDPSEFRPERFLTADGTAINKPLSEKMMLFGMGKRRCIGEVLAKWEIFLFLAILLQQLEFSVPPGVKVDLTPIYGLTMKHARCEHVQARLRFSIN

Cytochrome P450 2D6 = Cytochrome P450 2D6 (Homo sapiens, UniProt P10635); test: Inhibition of CYP2D6; assay type: ADME
Chain of Cytochrome P450 2D6 (P10635 whole entry): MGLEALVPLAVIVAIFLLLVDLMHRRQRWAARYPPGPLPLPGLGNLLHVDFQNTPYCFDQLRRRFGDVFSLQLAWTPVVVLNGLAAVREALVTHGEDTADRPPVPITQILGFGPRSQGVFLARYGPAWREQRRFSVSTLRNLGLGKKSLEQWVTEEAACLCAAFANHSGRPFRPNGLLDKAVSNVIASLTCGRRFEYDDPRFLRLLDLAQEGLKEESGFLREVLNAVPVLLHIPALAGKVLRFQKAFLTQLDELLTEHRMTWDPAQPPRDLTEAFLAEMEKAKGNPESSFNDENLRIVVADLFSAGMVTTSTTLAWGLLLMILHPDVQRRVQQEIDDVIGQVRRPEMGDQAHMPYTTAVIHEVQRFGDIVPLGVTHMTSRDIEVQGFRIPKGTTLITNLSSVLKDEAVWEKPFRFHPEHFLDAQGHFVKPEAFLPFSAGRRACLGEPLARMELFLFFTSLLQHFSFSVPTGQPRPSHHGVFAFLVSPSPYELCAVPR

Cytochrome P450 2C19 = Cytochrome P450 2C19 (Homo sapiens, UniProt P33261); test: Inhibition of CYP2C19; assay type: ADME
Chain of Cytochrome P450 2C19 (P33261 whole entry): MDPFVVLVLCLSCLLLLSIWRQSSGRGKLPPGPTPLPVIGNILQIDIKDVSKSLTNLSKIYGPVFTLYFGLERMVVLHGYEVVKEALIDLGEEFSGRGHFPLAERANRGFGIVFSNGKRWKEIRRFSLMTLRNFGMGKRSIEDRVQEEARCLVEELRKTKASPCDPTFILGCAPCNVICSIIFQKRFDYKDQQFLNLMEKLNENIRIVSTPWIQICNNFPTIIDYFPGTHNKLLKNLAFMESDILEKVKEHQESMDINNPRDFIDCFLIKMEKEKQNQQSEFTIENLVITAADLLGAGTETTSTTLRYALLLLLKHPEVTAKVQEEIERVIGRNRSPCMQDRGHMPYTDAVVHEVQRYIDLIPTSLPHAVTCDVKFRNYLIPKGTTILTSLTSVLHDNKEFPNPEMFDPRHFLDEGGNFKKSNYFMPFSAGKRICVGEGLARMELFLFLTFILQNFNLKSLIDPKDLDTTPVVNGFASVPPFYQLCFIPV

Chain of Melanocortin receptor 3 (Homo sapiens, UniProt P41968) (P41968 whole entry): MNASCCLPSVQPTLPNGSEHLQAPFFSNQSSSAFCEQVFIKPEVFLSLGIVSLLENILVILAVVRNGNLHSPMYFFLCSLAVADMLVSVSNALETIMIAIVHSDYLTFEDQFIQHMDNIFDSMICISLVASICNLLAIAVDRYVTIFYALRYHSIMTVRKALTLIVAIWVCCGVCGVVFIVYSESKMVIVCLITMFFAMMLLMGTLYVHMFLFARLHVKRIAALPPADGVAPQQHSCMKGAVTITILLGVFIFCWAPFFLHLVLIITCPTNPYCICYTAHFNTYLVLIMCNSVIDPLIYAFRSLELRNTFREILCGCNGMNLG

Ki (Melanocortin receptor 3 [1]): 710 nM
Ki (Melanocortin receptor 4 [2]): 3.4 nM
Ki (Melanocortin receptor 5): 600 nM
Activity [3]: 20%
logD [4]: 3.9
Vd [5]: 11 L/kg
half-life [6]: 3.5 h
concentration at 1 h [7]: 800 ng/g
Kp at 1 h [8]: 2.4
Tmax [9]: 0.5 h
Cmax [10]: 132 ng/mL
clearance [11]: 13 mL/min/kg
Vd [12]: 2.5 L/kg
Cmax [13]: 163 ng/mL
AUC [14]: 1870 ng·h/mL
bioavailability [15]: 18%
concentration at 1 h [16]: 3 ng/g
Kp at 1 h [17]: 0.1
Kp at 4 h [18]: 0.3
clearance [19]: 29.4 mL/min/kg
Vd [20]: 11.8 L/kg
AUC [21]: 2510 ng·h/mL
bioavailability [22]: 29.4%
clearance [23]: 24.3 mL/min/kg
Vd [24]: 8.5 L/kg
half-life [26]: 4.1 h
Cmax [27]: 108 ng/mL
Tmax [28]: 2.7 h
Ki (Melanocortin receptor 4 [31]): 18 nM
Ki (Melanocortin receptor 3 [32]): 340 nM
Cmax [33]: 1520 ng/mL
AUC [34]: 3070 ng·h/mL
concentration at 8 h [35]: 100 ng/mL
Kp [36]: 2
EC50 [37]: 720 nM
Intrinsic activity [37]: 47%
IC50 (Cytochrome P450 1A2): > 10000 nM
IC50 (Cytochrome P450 2D6): > 10000 nM
IC50 (Cytochrome P450 2C19): > 10000 nM
SMILES: CC(C)C[C@H](NC(=O)CCN(C)C)c1cc(Cl)ccc1N1CCN(C(=O)[C@H](C)Cc2ccc(Cl)cc2)CC1
Activity (Mus musculus [25]): Active
Activity (Mus musculus [29]): Active
Activity (Mus musculus [30]): Active
